The source made the active and inactive calls.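 The calls were made as follows, unless noted: active = viability at or below 10% of carrier control in both of two separate runs; inconclusive = viability at or below 10% in only one of the two runs; inactive = the rest.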

The text below walks through data of PubChem BioAssay.

Assay [1] is described as follows: reduced viability of SK-BR-3 breast cancer cells – cell-based, 24 h, human, pilot screen (AID 572).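 Also: compound exposure lasted between 18 and 24 h rather than exactly 24 h; 100% = carrier-treated control wells.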 Conditions: SK-BR-3 viability, CellTiter-Glo luminescence, at 10 µM, stronger effect = lower value.
Assay [2] can be described thus: HUVEC growth inhibition – cell-based, human, primary screen (AID 575;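 active = viability at or below 30% in both replicate assays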;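 also: 100% = median of untreated cell wells with 0.1% DMSO on each plate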). Conditions: HUVEC proliferation, CellTiter-Glo luminescence, 72 h; at 10 µM; stronger effect = lower value. Put shortly:
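Test system: HUVEC primary cells. Quantity: 1250 endothelial cells in each well. Dosing: single-point 10 µM, DMSO 0.1% final. Incubation: 72 h treatment at 37 °C. Measured by: CTG luminescence. Control set: DMSO cell controls and MePR drug controls. Plate: collagen-coated 384-well format.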
(In general: Cellular ATP, detected with luciferase, serves as a proxy for viable cell number.)

Assay [3] is described as follows: H69AR cell proliferation blockers – human, duplicate replicates, primary screen (AID 580;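 active = viability at or under a set limit in both replicates, limit being median viability minus 3 SD, cut at about 48% in these data, passing the limit was not always enough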;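 also: 100% = mean luminescence of untreated wells and 0% = no signal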). Particulars: H69AR lung tumor cells viability, ATP luminescence, 72 h; at 10 µM; stronger effect = lower value.
A short description of assay [4]: MRP1 drug-resistance reversers in H69AR cells – cell-based, doxorubicin co-treatment, pilot screen (AID 601;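 active = viability loss from added drug above about 55%, and viability with drug at most 40%, in both replicates, limit read from the data, passing the limit was not always enough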). Conditions: CellTiter-Glo, 72 h, at 10 µM; for differential viability (reversal): stronger effect = higher value.
Assay [5] can be described thus: yeast transport mutant growth inhibition pilot in 384-well plates, post-Golgi transport modulator project (AID 636; in the data active = inhibition above about 31%). Conditions: absorbance 615 nm, about 18 h, stronger effect = higher value.
The nature of assay [6]: growth suppression of yeast trafficking mutant, preliminary HTS, modulators of trafficking downstream of Golgi apparatus project, 1536-format plate, OD 615 nm (AID 637; in the data active = inhibition above about 30%). Particulars: yeast transport mutant growth, absorbance 615 nm, 18 h; stronger effect = higher value.
[7] abbreviates: H69AR cells + 2 uM doxorubicin, measured here: viability with 2 uM doxorubicin, stronger effect = lower value.
The mark [8] stands for this setting: H69AR cells, compound alone cytotoxicity.

By viability is commonly meant a read-out of living cells in per cent, often relative to untreated cells. By inhibition is commonly meant the drop in the measured response relative to a control, in per cent. On to `CCCC1CCC(C(=O)Nn2cnc3ccccc3c2=O)CC1` (configuration not stated), for which the viability was 101% (inactive) in assay [1]; 108% (inactive) in assay [2]; 91.7% (inactive) in assay [3]; 82% in assay [4] (setting [7]); 91.7% in assay [4] (setting [8]). In addition, the differential viability (reversal) in assay [4] (H69AR cells + 2 uM doxorubicin) is 9.62% (inactive). The inhibition is 1.17% (inactive) in assay [5] and 7.05% (inactive) in assay [6].

Take `O=C(Nc1cccc2ccccc12)N1CCN(c2ccccc2)CC1`: the viability was 89% (inactive) in assay [1]; 96.8% (inactive) in assay [2]; 94.4% (inactive) in assay [3]; 101% in assay [4] (setting [7]); 94.4% in assay [4] (setting [8]). Further, the differential viability (reversal) in assay [4] (H69AR cells + 2 uM doxorubicin) was -7% (inactive). Besides, the inhibition in assay [5] is -0.91% (inactive); in assay [6], 0.49% (inactive).

With `Cc1ccc(S(=O)(=O)NC(=O)NN2CCCCCC2)cc1`, the viability was 112% (inactive) in assay [1]; 81.1% (inactive) in assay [2]; 114% (inactive) in assay [3]; 100% in assay [4] (setting [7]); 114% in assay [4] (setting [8]). In addition, the differential viability (reversal) in assay [4] (H69AR cells + 2 uM doxorubicin) is 14% (inactive). Besides, the inhibition is -3.38% (inactive) in assay [5] and 4.17% (inactive) in assay [6].

Regarding `O=C(O)c1ccccc1Nc1cccc(C(F)(F)F)c1`, the viability was 135% (inactive) in assay [1]; 69.6% (inactive) in assay [2]; 88.6% (inactive) in assay [3]; 77.3% in assay [4] (setting [7]); 88.6% in assay [4] (setting [8]). Besides, in assay [4] (H69AR cells + 2 uM doxorubicin), the differential viability (reversal) was 11.3% (inactive). In addition, the inhibition in assay [5] is -1.3% (inactive); in assay [6], 2% (inactive).

In the case of `CCOC(=O)c1nnc2ccnn2c1N`, the viability was 74% (inactive) in assay [1]; 87.9% (inactive) in assay [2]; 109% (inactive) in assay [3]; 107% in assay [4] (setting [7]); 109% in assay [4] (setting [8]). Further, in assay [4] (H69AR cells + 2 uM doxorubicin), the differential viability (reversal) is 1.61% (inactive). Moreover, the figures for the inhibition in assay [5] and in assay [6] were -4.79% (inactive) and -2.91% (inactive), respectively.

In the case of `Cn1c(C(=O)OC(C(=O)NC2CCCC2)c2cccnc2)cc2sccc21` (configuration not stated), the viability is 74% (inactive) in assay [1]; 110% (inactive) in assay [2]; 89.1% (inactive) in assay [3]; 92.6% in assay [4] (setting [7]); 89.1% in assay [4] (setting [8]). The differential viability (reversal) in assay [4] (H69AR cells + 2 uM doxorubicin) was -3.48% (inactive). Further, the inhibition is -4.38% (inactive) in assay [5] and 2.91% (inactive) in assay [6].

For `COc1ccc2nc(S(=O)Cc3ncc(C)c(OC)c3C)[nH]c2c1` (configuration not stated), the viability was 88% (inactive) in assay [1]; 71.1% (inactive) in assay [2]; 80.8% (inactive) in assay [3]; 94.1% in assay [4] (setting [7]); 80.8% in assay [4] (setting [8]). For the same compound, the differential viability (reversal) in assay [4] (H69AR cells + 2 uM doxorubicin) was -13.3% (inactive). In addition, the inhibition was -1.69% (inactive) in assay [5] and -2.5% (inactive) in assay [6].

In the case of `COc1cccc(NC(=O)c2ccccc2NS(C)(=O)=O)c1`, the viability is 86% (inactive) in assay [1]; 91.8% (inactive) in assay [2]; 91.9% (inactive) in assay [3]; 87.5% in assay [4] (setting [7]); 91.9% in assay [4] (setting [8]). Also, in assay [4] (H69AR cells + 2 uM doxorubicin), the differential viability (reversal) is 4.45% (inactive). In addition, the figures for the inhibition in assay [5] and in assay [6] were -5.89% (inactive) and -3.45% (inactive), respectively.

Turning to `O=C(CCn1cccc1)N1CCc2ccccc21`, the viability in assay [1] is 104% (inactive); in assay [2] it was 83% (inactive); in assay [3], 101% (inactive); in assay [4] (setting [7]), 87.6%; in assay [4] (setting [8]), 101%. The differential viability (reversal) in assay [4] (H69AR cells + 2 uM doxorubicin) was 13.3% (inactive). For the same compound, the inhibition in assay [5] was -2.08% (inactive); in assay [6], 2.13% (inactive).

As to `CCOC(=O)N1CCN(C(=O)COc2cc(=O)n(C)c3ccccc23)CC1`, the viability in assay [1] was 98% (inactive); in assay [2], 98.2% (inactive); in assay [3], 98.2% (inactive); in assay [4] (setting [7]), 81.5%; in assay [4] (setting [8]) it was 98.2%. Besides, the differential viability (reversal) in assay [4] (H69AR cells + 2 uM doxorubicin) was 16.7% (inactive). In addition, the inhibition was 0.91% (inactive) in assay [5] and 15.9% (inactive) in assay [6].

For `CCC(c1c(C)n(C)n(-c2ccccc2)c1=O)c1c(C)n(C)n(-c2ccccc2)c1=O`, the viability in assay [1] was 78% (inactive); in assay [2], 103% (inactive); in assay [3] it was 100% (inactive); in assay [4] (setting [7]), 91.5%; in assay [4] (setting [8]) it was 100%. Besides, the differential viability (reversal) in assay [4] (H69AR cells + 2 uM doxorubicin) is 8.48% (inactive). Moreover, the inhibition is -5.21% (inactive) in assay [5] and 4.73% (inactive) in assay [6].

Consider `CC1(C)C(c2cccs2)=[N+]([O-])C2(CCCCC/C2=N\O)N1O` (configuration not stated), for which the viability in assay [1] is 99% (inactive); in assay [2], 101% (inactive); in assay [3] it was 110% (inactive); in assay [4] (setting [7]), 91.8%; in assay [4] (setting [8]), 110%. For the same compound, the differential viability (reversal) in assay [4] (H69AR cells + 2 uM doxorubicin) is 18.4% (inactive). Besides, the results for the inhibition in assay [5] and in assay [6] were -7.95% (inactive) and -1.27% (inactive), respectively.

In the case of `CCOC(=O)C1/C(=N\O)CC(C)(O)C(C(=O)OCC)C1c1ccc(N(C)C)cc1` (configuration not stated), the viability is 72% (inactive) in assay [1]; 96.9% (inactive) in assay [2]; 87.5% (inactive) in assay [3]; 101% in assay [4] (setting [7]); 87.5% in assay [4] (setting [8]). Moreover, the differential viability (reversal) in assay [4] (H69AR cells + 2 uM doxorubicin) was -13.3% (inactive). Also, the inhibition in assay [5] is 1.64% (inactive); in assay [6], 5.48% (inactive).

Turning to `CC(C)Oc1cc2oc(=O)c3c(c2cc1Cl)CCC3`, the viability in assay [1] is 66% (inactive); in assay [2], 99% (inactive); in assay [3], 98.2% (inactive); in assay [4] (setting [7]), 78.6%; in assay [4] (setting [8]) it was 98.2%. In addition, in assay [4] (H69AR cells + 2 uM doxorubicin), the differential viability (reversal) is 19.7% (inactive). For the same compound, the inhibition is -7.4% (inactive) in assay [5] and 0.97% (inactive) in assay [6].

In the case of `CC(C)(C)NS(=O)(=O)c1ccc(CCC(=O)O)cc1`, the viability in assay [1] is 100% (inactive); in assay [2], 105% (inactive); in assay [3], 94.8% (inactive); in assay [4] (setting [7]), 100%; in assay [4] (setting [8]), 94.8%. Also, the differential viability (reversal) in assay [4] (H69AR cells + 2 uM doxorubicin) was -5.2% (inactive). In addition, the values for the inhibition in assay [5] and in assay [6] were -3.42% (inactive) and -1.45% (inactive), respectively.

For the compound `Cc1ccc(C)c(CSc2nnc(CCN)o2)c1`, the viability was 101% (inactive) in assay [1]; 41.5% (inactive) in assay [2]; 71.2% (inactive) in assay [3]; 91.8% in assay [4] (setting [7]); 71.2% in assay [4] (setting [8]). For the same compound, in assay [4] (H69AR cells + 2 uM doxorubicin), the differential viability (reversal) was -20.6% (inactive). In addition, the results for the inhibition in assay [5] and in assay [6] were -7.67% (inactive) and 5.45% (inactive), respectively.

As to `O=C(c1cccc2c1C(=O)N(Cc1cccnc1)C2)N1CCN(c2ccccc2)CC1`, the viability in assay [1] is 127% (inactive); in assay [2] it was 97.3% (inactive); in assay [3], 93.3% (inactive); in assay [4] (setting [7]) it was 89.5%; in assay [4] (setting [8]) it was 93.3%. Besides, the differential viability (reversal) in assay [4] (H69AR cells + 2 uM doxorubicin) is 3.83% (inactive). In addition, the inhibition in assay [5] was -4.93% (inactive); in assay [6], -1.09% (inactive).

For `C=CCn1c(SCC(=O)NCC2CCCO2)nc2scc(-c3ccco3)c2c1=O` (configuration not stated), the viability is 112% (inactive) in assay [1]; 88.2% (inactive) in assay [2]; 92.9% (inactive) in assay [3]; 94.2% in assay [4] (setting [7]); 92.9% in assay [4] (setting [8]). The differential viability (reversal) in assay [4] (H69AR cells + 2 uM doxorubicin) was -1.34% (inactive). For the same compound, the figures for the inhibition in assay [5] and in assay [6] were -3.84% (inactive) and 2.58% (inactive), respectively.

For the compound `CCOC(=O)c1sc(NC(=O)CSc2ncn(-c3ccccc3)n2)nc1C`, the viability was 109% (inactive) in assay [1]; 97.5% (inactive) in assay [2]; 82.9% (inactive) in assay [3]; 88.1% in assay [4] (setting [7]); 82.9% in assay [4] (setting [8]). Besides, the differential viability (reversal) in assay [4] (H69AR cells + 2 uM doxorubicin) is -5.19% (inactive). Moreover, the inhibition in assay [5] was -7.95% (inactive); in assay [6] it was 3.09% (inactive).
